ChEMBL document CHEMBL3259727, “Cathepsin C inhibitors: property optimization and identification of a clinical candidate” (J Med Chem, 2014)
Active and inactive are the calls of the source. The rule behind the calls is not given here.

Key:
Rattus norvegicus [1] = species on record: Rattus norvegicus; experiment: Toxicity in rat assessed as liver cholangitis; assay type: organism-based; settings: in vivo
[2] = Volume of distribution at steady state in dog; assay type: ADME, organism-based, Canis lupus familiaris; settings: in vivo, read-out: Vdss
[3] = Intrinsic clearance in rat hepatocytes assessed per million cells; assay type: ADME, cell-based, Hepatocyte; settings: read-out: CLH
Procedure, shortened: (§1)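 Intrinsic clearance (Clint) determined in human liver microsome and rat hepatocyte preparations.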

Leukotriene B4 receptor [4] = target: T1, Leukotriene B4 receptor (Homo sapiens, UniProt Q9NPC1+Q15722); experiment: Binding affinity to leukotriene B4 receptor (unknown origin) at 10 uM; assay type: protein assay
Procedure, shortened: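 Screened at 10 μM in a human LTB4 binding assay within a panel of over 170 assays; percent inhibition reported.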

[5] = Intrinsic clearance in human microsomes; assay type: ADME, Microsome; procedure, shortened: as §1
Rattus norvegicus [6] = species on record: Rattus norvegicus; experiment: Toxicity in rat assessed as liver hypertrophy; assay type: organism-based; settings: in vivo
[7] = Clearance in mouse; assay type: ADME, organism-based; settings: in vivo
Cathepsin K = target: T2, Cathepsin K (Homo sapiens, UniProt P43235); experiment: (§2) Inhibition of Cathepsin K (unknown origin)
T2 sequence (P43235 whole entry): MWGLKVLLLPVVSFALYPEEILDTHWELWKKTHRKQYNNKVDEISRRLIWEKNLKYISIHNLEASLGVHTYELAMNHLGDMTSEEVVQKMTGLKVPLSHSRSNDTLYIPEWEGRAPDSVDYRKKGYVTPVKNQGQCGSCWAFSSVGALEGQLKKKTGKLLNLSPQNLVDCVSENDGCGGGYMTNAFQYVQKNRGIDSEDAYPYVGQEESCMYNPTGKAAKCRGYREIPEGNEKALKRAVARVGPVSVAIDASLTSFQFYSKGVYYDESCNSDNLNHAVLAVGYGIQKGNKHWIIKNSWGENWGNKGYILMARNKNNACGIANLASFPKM

[8] = Lipophilicity, log D of the compound; assay type: physicochemical; settings: octanol/water
[9] = Volume of distribution at steady state in rat; assay type: ADME, organism-based; settings: in vivo, read-out: Vdss
[10] = Clearance in rat; assay type: ADME, organism-based; settings: in vivo
[11] = target: Voltage-gated inwardly rectifying potassium channel KCNH2 (Homo sapiens, UniProt Q12809); experiment: Inhibition of human ERG by electrophysiology assay
[12] = Bioavailability in rat; assay type: ADME, organism-based; settings: in vivo
[13] = Half life in dog; assay type: ADME, organism-based, Canis lupus familiaris; settings: in vivo
Leukotriene B4 receptor [14] = target: T1, Leukotriene B4 receptor; experiment: Binding affinity to leukotriene B4 receptor (unknown origin); assay type: protein assay
[15] = Volume of distribution at steady state in mouse; assay type: ADME, organism-based; settings: in vivo, read-out: Vdss
[16] = Bioavailability in mouse; assay type: ADME, organism-based; settings: in vivo
[17] = Dissociation constant, pKa of the compound; assay type: physicochemical
Rattus norvegicus [18] = species on record: Rattus norvegicus; experiment: Toxicity in rat assessed as foci of foaming macrophages in lung; assay type: organism-based
Cathepsin S = Cathepsin S (Homo sapiens, UniProt P25774); experiment: Inhibition of Cathepsin S (unknown origin)
Procathepsin L = Procathepsin L (Homo sapiens, UniProt P07711); experiment: Inhibition of Cathepsin L (unknown origin)
Cathepsin B = Cathepsin B (Homo sapiens, UniProt P07858); experiment: Inhibition of Cathepsin B (unknown origin)
[19] = Induction of phospholipid accumulation in rat hepatoma cells; assay type: cell-based
[20] = Bioavailability in dog; assay type: ADME, organism-based, Canis lupus familiaris; settings: in vivo
Rattus norvegicus [21] = species on record: Rattus norvegicus; experiment: Toxicity in rat assessed as liver vacuolation; assay type: organism-based; settings: in vivo
[22] = Half life in rat; assay type: ADME, organism-based; settings: in vivo
[23] = Clearance in dog; assay type: ADME, organism-based, Canis lupus familiaris; settings: in vivo
[24] = Half life in mouse; assay type: ADME, organism-based; settings: in vivo
Dipeptidyl peptidase 1 [25] = target: T3, Dipeptidyl peptidase 1 (Homo sapiens, UniProt P53634); experiment: Inhibition of recombinant human cathepsin C using H-Gly-Arg-AMC as substrate preincubated for 30 mins before substrate addition measured after 60 mins by fluorescence assay
Dipeptidyl peptidase 1 [26] = target: T3, Dipeptidyl peptidase 1; experiment: Inhibition of cathepsin C in human THP1 cells assessed as inhibition of H-Gly-Phe-AFC cleavage by fluorescence assay; assay type: cell-based, THP-1
Procedure, shortened: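 Cellular CatC activity in human THP1 cells measured as cleavage of fluorogenic substrate H-Gly-Phe-AFC; pIC50 determined.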

[27] = target: T4, Cathepsin K (Homo sapiens) (UniProt P43235); experiment: as §2
T4 sequence (whole entry): T2 sequence (P43235 whole entry)

[28] = target: T4, Cathepsin K (Homo sapiens); experiment: Inhibition of Cathepsin K (unknown origin) at 10 uM
Hepatocyte [29] = experiment: Metabolic stability in rat hepatocytes assessed per compound oxidation by LC-MS/MS analysis; assay type: ADME, cell-based
Hepatocyte [30] = experiment: Metabolic stability in human hepatocytes assessed per compound oxidation by LC-MS/MS analysis; assay type: ADME, cell-based
Plasma [31] = experiment: Stability in rat plasma; assay type: ADME, cell-free
Plasma [32] = experiment: Stability in human plasma; assay type: ADME, cell-free

Sequence of Procathepsin L (P07711 whole entry): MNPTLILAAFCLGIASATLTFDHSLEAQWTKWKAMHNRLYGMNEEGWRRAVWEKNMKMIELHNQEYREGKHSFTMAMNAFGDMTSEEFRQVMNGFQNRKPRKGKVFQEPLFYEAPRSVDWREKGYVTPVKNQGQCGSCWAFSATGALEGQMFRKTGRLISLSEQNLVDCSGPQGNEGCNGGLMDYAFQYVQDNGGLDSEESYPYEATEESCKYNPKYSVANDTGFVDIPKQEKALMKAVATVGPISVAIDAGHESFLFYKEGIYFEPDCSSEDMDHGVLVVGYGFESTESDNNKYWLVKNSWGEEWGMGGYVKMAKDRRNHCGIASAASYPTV
Sequence of Cathepsin S (P25774 whole entry): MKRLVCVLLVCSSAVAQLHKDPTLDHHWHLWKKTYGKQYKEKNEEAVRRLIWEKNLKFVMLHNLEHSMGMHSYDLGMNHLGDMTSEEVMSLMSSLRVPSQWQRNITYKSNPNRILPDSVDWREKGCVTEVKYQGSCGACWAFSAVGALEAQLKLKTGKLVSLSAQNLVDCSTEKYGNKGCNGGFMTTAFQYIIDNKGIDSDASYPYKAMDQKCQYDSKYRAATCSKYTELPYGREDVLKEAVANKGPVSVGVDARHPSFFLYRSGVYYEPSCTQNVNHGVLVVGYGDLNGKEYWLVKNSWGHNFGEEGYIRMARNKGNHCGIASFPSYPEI
T3 sequence (P53634 25-134 limits assumed): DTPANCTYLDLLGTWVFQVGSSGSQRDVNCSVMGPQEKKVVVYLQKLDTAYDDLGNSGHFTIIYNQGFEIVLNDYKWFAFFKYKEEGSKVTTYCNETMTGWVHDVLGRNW
T3 sequence (P53634 231-394 limits assumed): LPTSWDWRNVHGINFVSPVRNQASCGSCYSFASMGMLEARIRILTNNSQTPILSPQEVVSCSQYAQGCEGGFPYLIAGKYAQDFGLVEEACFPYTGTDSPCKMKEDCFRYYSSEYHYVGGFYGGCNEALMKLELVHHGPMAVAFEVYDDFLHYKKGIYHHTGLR
T3 sequence (P53634 395-463 limits assumed): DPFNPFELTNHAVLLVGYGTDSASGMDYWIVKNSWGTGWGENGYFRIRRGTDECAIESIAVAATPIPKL
Sequence of Voltage-gated inwardly rectifying potassium channel KCNH2 (Q12809 whole entry): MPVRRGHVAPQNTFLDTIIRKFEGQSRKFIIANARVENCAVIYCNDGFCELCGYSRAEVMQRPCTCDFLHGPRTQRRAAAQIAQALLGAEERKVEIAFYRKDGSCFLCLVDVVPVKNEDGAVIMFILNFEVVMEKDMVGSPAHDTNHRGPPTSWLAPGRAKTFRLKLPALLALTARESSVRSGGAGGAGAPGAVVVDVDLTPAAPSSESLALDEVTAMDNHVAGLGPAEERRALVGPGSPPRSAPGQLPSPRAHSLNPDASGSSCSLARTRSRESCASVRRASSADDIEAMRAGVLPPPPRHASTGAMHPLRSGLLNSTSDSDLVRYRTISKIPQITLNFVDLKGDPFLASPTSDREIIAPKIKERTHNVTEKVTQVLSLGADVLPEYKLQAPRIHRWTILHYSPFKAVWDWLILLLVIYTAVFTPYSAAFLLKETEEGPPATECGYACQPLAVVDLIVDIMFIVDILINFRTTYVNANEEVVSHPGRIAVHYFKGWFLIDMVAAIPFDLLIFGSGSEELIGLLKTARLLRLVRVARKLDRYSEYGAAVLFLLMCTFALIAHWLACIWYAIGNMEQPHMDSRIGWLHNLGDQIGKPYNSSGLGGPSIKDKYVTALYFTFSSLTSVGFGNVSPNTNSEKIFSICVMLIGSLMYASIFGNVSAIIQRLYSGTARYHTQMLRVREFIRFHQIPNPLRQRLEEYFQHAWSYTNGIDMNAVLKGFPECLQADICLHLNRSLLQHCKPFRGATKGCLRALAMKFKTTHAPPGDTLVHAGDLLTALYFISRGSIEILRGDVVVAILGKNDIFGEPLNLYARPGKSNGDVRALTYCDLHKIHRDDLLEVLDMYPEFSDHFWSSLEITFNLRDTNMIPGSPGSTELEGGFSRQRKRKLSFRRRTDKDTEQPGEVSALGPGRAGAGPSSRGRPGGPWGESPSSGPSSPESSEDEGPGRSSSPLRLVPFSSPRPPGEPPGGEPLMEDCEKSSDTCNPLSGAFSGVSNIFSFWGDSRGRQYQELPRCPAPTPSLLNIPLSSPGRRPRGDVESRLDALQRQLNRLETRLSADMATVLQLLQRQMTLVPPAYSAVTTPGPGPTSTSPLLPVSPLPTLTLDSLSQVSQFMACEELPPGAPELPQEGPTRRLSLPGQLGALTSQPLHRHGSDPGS
T1 sequence (Q15722 whole entry, looked up): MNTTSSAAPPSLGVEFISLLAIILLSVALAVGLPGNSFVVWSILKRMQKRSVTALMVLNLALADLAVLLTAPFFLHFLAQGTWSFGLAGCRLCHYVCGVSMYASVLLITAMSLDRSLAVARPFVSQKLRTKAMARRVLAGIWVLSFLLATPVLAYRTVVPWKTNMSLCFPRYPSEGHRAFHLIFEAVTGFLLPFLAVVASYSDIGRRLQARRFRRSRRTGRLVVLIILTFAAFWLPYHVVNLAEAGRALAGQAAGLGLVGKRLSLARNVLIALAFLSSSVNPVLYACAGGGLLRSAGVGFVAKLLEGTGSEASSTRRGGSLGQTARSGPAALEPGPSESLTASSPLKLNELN
T1 sequence (Q9NPC1 whole entry, looked up): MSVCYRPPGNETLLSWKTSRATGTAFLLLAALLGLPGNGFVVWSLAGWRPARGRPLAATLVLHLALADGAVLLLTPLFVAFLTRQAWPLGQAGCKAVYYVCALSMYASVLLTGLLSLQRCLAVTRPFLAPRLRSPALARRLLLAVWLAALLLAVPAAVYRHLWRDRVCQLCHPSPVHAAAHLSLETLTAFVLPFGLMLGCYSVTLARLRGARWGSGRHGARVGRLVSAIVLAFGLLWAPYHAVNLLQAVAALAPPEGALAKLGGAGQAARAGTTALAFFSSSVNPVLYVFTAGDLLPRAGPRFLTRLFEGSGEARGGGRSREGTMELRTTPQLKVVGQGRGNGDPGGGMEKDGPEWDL

| SMILES | hepatocyte CLint [3] [µL/min/1e6 cells] | microsomal CLint [5] [µL/min/mg] | IC50 (Cathepsin K) [µM] | logD [8] | IC50 [11] [µM] | pKa [17] | IC50 (Cathepsin S) [µM] | IC50 (Procathepsin L) [µM] | IC50 (Cathepsin B) [µM] | EC50 [19] [µM] | IC50 (Dipeptidyl peptidase 1 [25]) [µM] | IC50 (Dipeptidyl peptidase 1 [26]) [µM] | also measured |
| --- | --- | --- | --- | --- | --- | --- | --- | --- | --- | --- | --- | --- | --- |
| N#Cc1ccc(-c2ccc(C[C@@H](C#N)NC(=O)C3(N)CCOCC3)cc2)cc1 | 2.9 | 3.6 | > 10 | 1.9 | 26 | 5.8 | > 10 | > 10 | > 10 | > 100 | – | – | Activity (Rattus norvegicus [1]): Non-toxic; Vd [2]: 1.4 L/kg; inhibition (Leukotriene B4 receptor [4]): 69%; Activity (Rattus norvegicus [6]): Non-toxic; clearance [7]: 9 mL/min/kg; Vd [9]: 1.9 L/kg; clearance [10]: 9 mL/min/kg; bioavailability [12]: 92%; half-life [13]: 11.6 h; IC50 (Leukotriene B4 receptor [14]): 2 µM; Vd [15]: 1.6 L/kg; bioavailability [16]: 95%; Activity (Rattus norvegicus [18]): Non-toxic; bioavailability [20]: 72%; Activity (Rattus norvegicus [21]): Non-toxic; half-life [22]: 3.5 h; clearance [23]: 2 mL/min/kg; half-life [24]: 2 h |
| CSc1cc(-c2ccc(C[C@@H](C#N)NC(=O)[C@@H]3CCCCN3)cc2)ccc1C#N | 13 | 7 | 0.398 | – | 2.7 | – | > 10 | > 10 | > 10 | – | 0.00398 | 0.001 | – |
| CS(=O)(=O)c1cccc(-c2ccc(C[C@@H](C#N)NC(=O)C3(N)CCOCC3)cc2)c1 | < 3 | < 3 | – | 0.8 | > 33 | 6.3 | – | – | – | – | 0.000794 | 0.00794 | inhibition [27]: inactive |
| N#C[C@H](Cc1ccc(-c2ccccc2)cc1)NC(=O)C1(N)CCOCC1 | > 150 | > 150 | – | 2.3 | > 33 | 5.4 | – | – | – | – | 0.002 | 0.0316 | inhibition [27]: inactive |
| N#Cc1ccc(-c2ccc(C[C@@H](C#N)NC(=O)[C@@H]3CCCCN3)cc2)cc1 | < 3 | < 4 | 1 | 2.7 | 1.4 | 8.4 | > 10 | > 10 | > 10 | 9 | 0.0398 | 0.01 | Activity (Rattus norvegicus [1]): Toxic; Activity (Rattus norvegicus [6]): Toxic; Vd [9]: 5.6 L/kg; clearance [10]: 16 mL/min/kg; bioavailability [12]: 75%; Activity (Rattus norvegicus [18]): Toxic; Activity (Rattus norvegicus [21]): Toxic; half-life [22]: 4.5 h |
| CC[C@H](N)C(=O)N[C@H](C#N)Cc1ccc(-c2ccccc2)cc1 | – | – | – | – | – | – | – | – | – | – | 0.002 | 0.0631 | – |
| CN1Cc2ccc(-c3ccc(C[C@@H](C#N)NC(=O)C4(N)CCOCC4)cc3)cc2C1=O | 41 | < 3 | 7.94 | 1.1 | > 33 | 6.3 | – | – | – | – | – | 0.0501 | inhibition [28]: 50% |
| N#Cc1ccc(-c2ccc(C[C@@H](C#N)NC(=O)C3(N)CCCCC3)cc2)cc1 | 15 | 20 | – | 2.9 | 9 | 7.1 | – | – | – | – | 0.00251 | 0.00316 | – |
| N#Cc1ccc(-c2ccc(C[C@@H](C#N)NC(=O)[C@@H]3C[C@@H](O)CCN3)cc2)cc1 | 4 | < 3 | 6.31 | 1.4 | > 33 | 7.6 | > 10 | > 10 | > 10 | 75 | 0.00501 | 0.0126 | – |
| CN1Cc2cc(-c3ccc(C[C@@H](C#N)NC(=O)[C@@H]4C[C@@H](O)CCN4)cc3)ccc2C1=O | < 4 | < 4 | 7.94 | 0.5 | > 33 | – | > 10 | > 10 | > 10 | > 120 | 0.00398 | 0.0398 | – |
| N#C[C@H](Cc1ccc(-c2ccccc2)cc1)NC(=O)[C@@H]1CCCCN1 | > 150 | – | – | – | – | – | – | – | – | – | – | 0.158 | Stability (Hepatocyte [29]): Unstable; Stability (Hepatocyte [30]): Unstable; Stability (Plasma [31]): Stable; Stability (Plasma [32]): Stable |
| CN1Cc2cc(-c3ccc(C[C@@H](C#N)NC(=O)[C@@H]4CCCCN4)cc3)ccc2C1=O | 5 | < 3 | 0.251 | 1 | – | 7.1 | > 10 | > 10 | > 10 | – | 0.0251 | 0.00794 | – |
